pIC50: −log10 of the molar value.
Columns and labels:
LNCaP = assay: Cytotoxicity against human LNCAP cells assessed as inhibition of cell viability after 48 hrs by SRB assay; type: functional, cell-based
How it was run: (§1)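 Cells seeded at 2.5 × 10^4 per well and exposed to a concentration range for 48 h, then SRB total-protein stain. PC3 grown in phenol-red-free DMEM with 1% glutamine; LNCaP in phenol-red-free RPMI 1640 with glutamine and non-essential amino acids. HCT-8 and H460 in RPMI 1640. MRC-5 (plus glutamine and non-essential amino acids) and primary gingival fibroblasts in DMEM. All media had 10% FBS, 37 °C, 5% CO2. Paclitaxel was the reference. IC50 versus untreated controls by nonlinear regression, three independent experiments.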

Human alphaherpesvirus 2 [1] = assay: Antiviral activity against Herpes simplex virus 2-333 infected in African green monkey Vero cells assessed as inhibition of viral replication after 48 hrs by naphthol blue-black staining-based plaque reduction assay; type: functional, organism-based; details: Human alphaherpesvirus 2, 333, Vero
How it was run: (§2)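 Vero cells in MEM with 10% FBS, 37 °C, 5% CO2. Confluent monolayers (2.5 × 10^5 cells/well) infected with about 100 PFU for 1 h at 37 °C. Non-cytotoxic concentrations were added after infection. Cells were then PBS-washed and overlaid with MEM plus 1.5% carboxymethylcellulose, with or without compound, for 48 h. Fixed, naphthol blue-black stained, plaques counted under a stereomicroscope. IC50 versus untreated controls by nonlinear regression; mean of three independent experiments.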

MRC5 = assay: Cytotoxicity against human MRC5 cells assessed as inhibition of cell viability after 48 hrs by SRB assay; type: cell-based; details: MRC5, 48 h; how it was run: as §1
[2] = (§3) Selectivity index, ratio of Cytotoxicity against African green monkey Vero cells assessed as reduction in cell viability after 48 hrs by SRB assay to Antiviral activity against acyclovir-resistant Herpes simplex virus 1 29-R infected in African green monkey Vero cells assessed as inhibition of viral replication after 48 hrs by naphthol blue-black staining-based plaque reduction assay; type: toxicity; details: Vero cells infected with HSV-1 29-R, read-out: Ratio CC50/IC50
How it was run: (§4)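 Selectivity index = CC50 in Vero cells (SRB, 48 h) divided by plaque-reduction IC50 for the same virus strain.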

[3] = as §3, with “acyclovir-sensitive” for “acyclovir-resistant”, “KOS” for “29-R”; type: toxicity; details: Vero cells infected with HSV-1 KOS, read-out: Ratio CC50/IC50; how it was run: as §4
Human alphaherpesvirus 1 [4] = assay: Antiviral activity against acyclovir-sensitive Herpes simplex virus 1 KOS infected in African green monkey Vero cells assessed as inhibition of viral replication after 48 hrs by naphthol blue-black staining-based plaque reduction assay; type: functional, organism-based; details: Human alphaherpesvirus 1, strain KOS; how it was run: as §2
A549 = assay: Cytotoxicity against human A549 cells assessed as inhibition of cell viability after 48 hrs by SRB assay; type: functional, cell-based; details: A549, 48 h
[5] = Cytotoxicity against human HGF cells assessed as inhibition of cell viability after 48 hrs by SRB assay; type: cell-based; how it was run: as §1
[6] = Inhibition of porcine cortex Na+/K+-ATPase alpha1/2/3 subunit using ATP as substrate preincubated for 30 mins followed by substrate addition and measured after 30 mins by malachite green reagent-based assay; set-up: species or system Sus scrofa
Human alphaherpesvirus 1 [7] = assay: Antiviral activity against acyclovir-resistant Herpes simplex virus 1 29-R infected in African green monkey Vero cells assessed as inhibition of viral replication after 48 hrs by naphthol blue-black staining-based plaque reduction assay; type: functional, organism-based; details: Human alphaherpesvirus 1, 29-R, Vero, 48 h; read-out: IC50; how it was run: as §2
[8] = Cytotoxicity against African green monkey Vero cells assessed as reduction in cell viability after 48 hrs by SRB assay; type: cell-based; details: chlorocebus sabaeus
How it was run: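 Vero cells in MEM with 10% FBS, seeded at 2.5 × 10^4 cells/well. Exposed to a range of concentrations for 48 h at 37 °C, 5% CO2, then sulforhodamine B total-protein staining. CC50 is the concentration reducing viability by 50% versus untreated controls, from nonlinear regression; mean ± SD of three independent experiments.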

HCT-8 = assay: Cytotoxicity against human HCT8 cells assessed as inhibition of cell viability after 48 hrs by SRB assay; type: functional, cell-based; details: HCT-8, 48 h; how it was run: as §1
[9] = as §3, with “against” for “against acyclovir-resistant”, “2-333” for “1 29-R”; type: toxicity; details: Vero cells infected with HSV-2 333, read-out: Ratio CC50/IC50; how it was run: as §4
PC-3 = assay: Cytotoxicity against human PC3 cells assessed as inhibition of cell viability after 48 hrs by SRB assay; type: functional, cell-based; details: PC-3, 48 h; how it was run: as §1
NCI-H460 = assay: Cytotoxicity against human H460 cells assessed as inhibition of cell viability after 48 hrs by SRB assay; type: functional, cell-based; details: NCI-H460, 48 h; how it was run: as §1
Human alphaherpesvirus 2 [10] = assay: (§5) Potency index, ratio of IC50 for acyclovir to IC50 for test compound for antiviral activity against Herpes simplex virus 2-333 infected in African green monkey Vero cells assessed as inhibition of viral replication after 48 hrs by naphthol blue-black staining-based plaque reduction assay; type: functional
Human alphaherpesvirus 1 [11] = assay: as §5, with “against acyclovir-sensitive” for “against”, “1 KOS” for “2-333”; type: functional, strain KOS

| Structure (SMILES) | pIC50 (LNCaP) | pIC50 (Human alphaherpesvirus 2 [1]) | pIC50 (MRC5) | selectivity ratio at 48 h [2] | selectivity ratio at 48 h [3] | pIC50 (Human alphaherpesvirus 1 [4]) | pIC50 (A549) | pIC50 [5] | pIC50 [6] | pIC50 (Human alphaherpesvirus 1 [7]) | CC50 at 48 h [8] [nM] | pIC50 (HCT-8) | selectivity ratio at 48 h [9] | pIC50 (PC-3) | pIC50 (NCI-H460) | Ratio IC50 (Human alphaherpesvirus 2 [10]) | Ratio IC50 (Human alphaherpesvirus 1 [11]) |
| --- | --- | --- | --- | --- | --- | --- | --- | --- | --- | --- | --- | --- | --- | --- | --- | --- | --- |
| C[C@]12CC[C@H](n3cc(CO[C@H]4O[C@H](CO)[C@@H](O)[C@H](O)[C@@H]4O)nn3)C[C@H]1CC[C@@H]1[C@@H]2CC[C@]2(C)[C@@H](C3=CC(=O)OC3)CC[C@]12O | 5.78 | 6.39 | 6.44 | > 811 | > 546 | 6.26 | 6.24 | 5.85 | 5.26 | 6.43 | > 300000 | 5.99 | > 732 | 6.24 | 6.62 | – | – |
| C[C@@H](O)[C@H](O)[C@@H](O)CCN[C@H]1CC[C@@]2(C)[C@H](CC[C@@H]3[C@@H]2CC[C@]2(C)[C@@H](C4=CC(=O)OC4)CC[C@]32O)C1 | 5.61 | 5.90 | 6.26 | > 92.9 | > 206 | 5.84 | 6.17 | 5.59 | 5.69 | 5.49 | > 300000 | 5.90 | > 236 | 5.91 | 6.43 | – | – |
| C[C@]12CC[C@H](NC(=O)CO)C[C@H]1CC[C@@H]1[C@@H]2CC[C@]2(C)[C@@H](C3=CC(=O)OC3)CC[C@]12O | 6.09 | 6.52 | 6.60 | > 1580 | > 1250 | 6.62 | – | 5.78 | 6.07 | 6.72 | > 300000 | 6.16 | > 1000 | 6.38 | 6.59 | 11 | 6 |
| C[C@]12CC[C@H](NC(=O)CNCCO)C[C@H]1CC[C@@H]1[C@@H]2CC[C@]2(C)[C@@H](C3=CC(=O)OC3)CC[C@]12O | 6.89 | 6.57 | 6.89 | > 1670 | > 1300 | 6.64 | 6.72 | 6.18 | 5.70 | 6.74 | > 300000 | 7.05 | > 1110 | 6.74 | 7.15 | 12 | 6 |
